From paper PMC8245906 (Acta Pharmaceutica Sinica. B, 2021)
Like-named read-outs stand apart in the source and are kept apart here.

What was measured:
[1] = Microsomal stability in human liver microsomes; format: in vitro ADME; details: for microsomal CLint at 1 μmol/L: human, liver microsomes, pH 7.4
How it was run: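 Human liver microsomes (0.5 mg/mL protein) in 0.1 mol/L potassium phosphate, pH 7.4, 37 °C, with 1 mmol/L NADPH and 1 mmol/L MgCl₂, or without NADPH. Test compound at 1 µmol/L final. For CYP3A inhibition, cobicistat was pre-incubated 5 min before the compound. Sampled at 0–60 min and quenched with acidified acetonitrile. LC/MS/MS gave t1/2 and CLint; at least duplicate.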

[2] = Microsomal stability in CD-1 mice liver microsomes; format: in vitro ADME; details: for microsomal CLint at 1 μmol/L: CD-1, mouse, liver microsomes, pH 7.4
How it was run: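 Mouse liver microsomes (0.5 mg/mL protein, final) in 0.1 mol/L potassium phosphate, pH 7.4, 37 °C, with 1 mmol/L NADPH and 1 mmol/L MgCl₂. Started by adding test compound (1 µmol/L final). A no-NADPH control was run in parallel. Sampled at 0, 5, 15, 30 and 60 min and quenched in acidified acetonitrile. LC/MS/MS gave t1/2 and CLint. At least duplicate independent assays.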

[3] = Plasma stability in human plasma; format: in vitro ADME; details: 1 μmol/L, 80% plasma, 37 °C
How it was run: (§1)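 Test compound (1 µmol/L final) incubated in duplicate in pooled plasma diluted to 80% in 0.1 mol/L potassium phosphate, pH 7.4, at 37 °C. Aliquots taken at 0, 1, 3, 6 and 24 h, quenched with acetonitrile containing 0.1% formic acid, and centrifuged. Supernatant analysed by LC/MS/MS to derive plasma t1/2.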

[4] = Plasma stability in CD-1 mouse plasma; format: in vitro ADME, CD-1 mice
How it was run: as §1

[5] = Pharmacokinetics and oral bioavailability of GS-441524 in CD-1 mice; format: in vivo
[6] = Tissue distribution of GS-441524 and GS-443902 in CD-1 mice after oral dosing; format: in vivo; details: 20 mg/kg oral dose
[7] = system: SARS-CoV-2; details: Calu-3 2B4 cells, cited from earlier work
[8] = system: SARS-CoV-2; details: Vero E6 cells, cited from earlier work
[9] = system: SARS-CoV-2; details: read-out: EC50 against SARS-CoV-2; A549-hACE2 cells; cited from earlier work
[10] = system: major CYP enzymes including 1A1, 1A2, 2B6, 2C8, 2C9, 2C19, 2D6, 3A4, or 3A5; details: cited from earlier work
[11] = human, after iv infusion of RDV, phase I; cited from earlier work
[12] = system: CYP 2C8, 2D6 and 3A4; details: cited from earlier work
[13] = system: P-glycoprotein (P-gp); details: cited from earlier work
[14] = male, CD-1, mouse, plasma, iv, 5 mg/kg
[15] = male, CD-1, mouse, plasma, po, 10 mg/kg
[16] = read-out: EC50 against SARS-CoV-2
[17] = read-out: EC90 against SARS-CoV-2

SMILES: N#C[C@@]1(c2ccc3c(N)ncnn23)O[C@H](CO)[C@@H](O)[C@H]1O [GS-441524]
- microsomal CLint at 1 μmol/L [1]: 1.9 ± 0.1 µL/min/mg
- Remaining percentage at 60 min in HLMs ([1]; with NADPH, 60 min): over 91%
- microsomal CLint at 1 μmol/L [2]: 1.7 ± 0.4 µL/min/mg
- Remaining percentage at 60 min in MLMs ([2]; with NADPH, 60 min): over 91%
- Plasma stability t1/2 Human [3]: >1440 min
- Plasma stability t1/2 Mouse ([4]; 1 μmol/L, 80% CD-1 mouse plasma, 37 °C): >1440 min
- MRT [5, 14]: 1.7 h
- Tmax [5, 14]: 4.98 min
- Vd [5, 14]: 4.2 L/kg
- clearance [5, 14]: 20 mL/min/kg
- half-life [5, 14]: 150 min
- AUC ([5]; male, CD-1, mouse, plasma, iv, 5 mg/kg, AUC0‒t, iv 5 mg/kg, CD-1 mice): 14.8 µM·h
- AUC ([5]; male, CD-1, mouse, plasma, iv, 5 mg/kg, AUC0‒∞, iv 5 mg/kg, CD-1 mice): 14.8 µM·h
- Cmax ([5]; male, CD-1, mouse, plasma, iv, 5 mg/kg, Cmax, iv 5 mg/kg, CD-1 mice): 11.6 µM
- MRT [5, 15]: 4.2 h
- Tmax [5, 15]: 60 min
- half-life [5, 15]: 174 min
- AUC ([5]; male, CD-1, mouse, plasma, po, 10 mg/kg, AUC0‒t, po 10 mg/kg, CD-1 mice): 16.8 µM·h
- AUC ([5]; male, CD-1, mouse, plasma, po, 10 mg/kg, AUC0‒∞, po 10 mg/kg, CD-1 mice): 16.8 µM·h
- CL (clearance) ([5]; po 10 mg/kg, CD-1 mice): 2.0 L/h/kg
- V (volume of distribution) ([5]; po 10 mg/kg, CD-1 mice): 8.4 L/kg
- Plasma level from 0.25 to 2 h ([5]; po 10 mg/kg, CD-1 mice, 0.25 to 2 h): > 2 µmol/L
- Cmax ([5]; po 10 mg/kg, CD-1 mice, plasma, 10 mg/kg): 3.28 µM
- Concentration in lung within the first 4 h ([6]; lung): ≥ 2.2 µmol/L
- Concentration in plasma within the first 4 h ([6]; plasma): ≥ 2.2 µmol/L
- EC50 [7, 16]: 620 nM
- EC90 [7, 17]: 1340 nM
- EC50 [8, 16]: 470 nM
- EC90 [8, 17]: 710 nM
- EC50 [9]: 870 nM
- Substrate of major CYP enzymes [10]: not a substrate

SMILES: CCC(CC)COC(=O)[C@H](C)N[P@](=O)(OC[C@H]1O[C@@](C#N)(c2ccc3c(N)ncnn23)[C@H](O)[C@@H]1O)Oc1ccccc1 [RDV, Remdesivir]
- Remaining percentage of intact RDV at 60 min with NADPH/Cobi ([1]; HLMs, with NADPH/Cobi, 60 min): 38.5%
- Remaining percentage of intact RDV at 60 min without NADPH ([1]; HLMs, without NADPH, 60 min): 26.1%
- microsomal CLint at 1 μmol/L [1]: 1260 ± 68.6 µL/min/mg
- microsomal CLint at 1 μmol/L [2]: 1680 ± 130 µL/min/mg
- Microsomal stability MLMs t1/2 ([2]; with cofactor NADPH, 1 μmol/L compound, 0.5 mg/mL microsomal protein): 0.8 ± 0.1 min
- half-life at 1 μmol/L ([4]; CD-1, mouse, plasma (80% in buffer), pH 7.4): < 1 min
- Stability in CD-1 mouse plasma (in words) ([4]; wild-type CD-1 mouse plasma): undetectable within seconds
- Plasma half-life (t1/2) [11]: about 1 h
- Substrate for CYP 2C8, 2D6 and 3A4 [12]: substrate
- Substrate of P-glycoprotein (P-gp) [13]: substrate
